ChEMBL document CHEMBL4325883, “Non-chelating p-phenylidene-linked bis-imidazoline analogs of known influenza virus endonuclease inhibitors: Synthesis and anti-influenza activity” (Eur J Med Chem, 2019)

Columns and labels:
[1] = Cytotoxicity against MDCK cells after 24 hrs by MTT assay; assay type: cell-based, Canis lupus familiaris; conditions: dog
How it was run: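 MDCK cells grown 24 h at 36 °C, 5% CO2 to confluence. Threefold dilutions in MEM added for 24 h. Cells washed twice with saline, then MTT in MEM for 1 h at 36 °C. Formazan dissolved in DMSO, OD read at 540 nm. CC50 (50% cell death) from four-parameter logistic fit.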

[2] = Selectivity index, ratio of CC50 for MDCK cells to IC50 for Influenza A virus (A/Puerto Rico/8/34(H1N1)) […] infected in MDCK cells; assay type: toxicity, cell-based; conditions: dog, read-out: Ratio CC50/IC50
How it was run: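 SI computed as CC50/IC50. CC50 from the MTT assay on MDCK cells (24 h). IC50 is the concentration halving A/PR/8/34 (H1N1) titer in MDCK cells, measured by hemagglutination.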

Structure (SMILES) | CC50 at 24 h [1] | selectivity ratio [2]
COc1ccc(N2CCN=C2c2ccc(C3=NCCN3c3ccc(OC)cc3)cc2)cc1 | 361 µM | 23
Fc1ccc(N2CCN=C2c2ccc(C3=NCCN3c3ccc(F)cc3)cc2)cc1 | 144 µM | 12
FC(F)(F)c1ccc(N2CCN=C2c2ccc(C3=NCCN3c3ccc(C(F)(F)F)cn3)cc2)nc1 | 455 µM | 4
c1ccc(N2CCN=C2c2ccc(C3=NCCN3c3ccccc3)cc2)cc1 | > 817 µM | > 11
c1cncc(N2CCN=C2c2ccc(C3=NCCN3c3cccnc3)cc2)c1 | > 813 µM | > 12
c1ccc(N2CCN=C2c2ccc(C3=NCCN3c3ccccn3)cc2)nc1 | 127 µM | 4
c1cnc(N2CCN=C2c2ccc(C3=NCCN3c3cnccn3)cc2)cn1 | > 809 µM | 
Clc1ccc(N2CCN=C2c2ccc(C3=NCCN3c3ccc(Cl)cc3)cc2)cc1 | 9 µM | 2
c1ccc(N2CCN=C2c2ccc(C3=NCCN3)cc2)cc1 | > 1030 µM | > 34
COc1ccc(N2CCN=C2c2ccc(C3=NCCN3)cc2)cc1 | 224 µM | 5
Fc1ccc(N2CCN=C2c2ccc(C3=NCCN3)cc2)cc1 | > 971 µM | > 15
CC(N)C12CC3CC(CC(C3)C1)C2 (stereo not drawn) [RIMANTADINE] | 62 µM | 6
